This note sets out measurements from ChEMBL document CHEMBL1149394, “Guiding farnesyltransferase inhibitors from an ECLiPS library to the catalytic zinc” (Bioorg Med Chem Lett, 2006).

Some results are limits rather than exact numbers.

In data set [1] the target is T1, Protein farnesyltransferase (Homo sapiens, UniProt P49354+P49356). Description: Inhibitory activity against farnesyltransferase quantified by SPA assay. The class given is protein-complex assay.
For data set [2], the target named is T1, Protein farnesyltransferase. As to the kind of experiment: Inhibitory activity against Ha-Ras processing in COS7 cells. The class given is functional, cell-based, COS-7.
The next data set deals with Liver microsomes. As to the kind of experiment: Metabolic stability in rat liver microsome. The class given is ADME. The procedure, abridged:
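Rat liver microsomes (cytochrome P450 content 6.7 µM) incubated 60 min at 37 °C with compound at 10 µM, KPi pH 7.4 and freshly prepared NADPH, in 1.0 ml final. Read-out is percent of compound remaining.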
In general terms: Microsomes from liver hold many membrane-bound enzymes, among them those of drug oxidation.

Data set [3] addresses Geranylgeranyl transferase type I (Homo sapiens, UniProt P49354+P53609). As to the kind of experiment: Inhibitory activity against Geranylgeranyltransferase 1. Type of data set: protein-complex assay.
In data set [4] the target is T1, Protein farnesyltransferase. As to the kind of experiment: Inhibitory activity against Farnesyltransferase quantified by modified SPA assay with improved sensitivity. Type of data set: protein-complex assay. The essentials: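 Scintillation proximity assay, high-sensitivity version. Purified FTase (30 pM final) was pre-incubated with inhibitor or DMSO control (5% v/v final) for 15 min at room temperature. The reaction was started with biotin-CVLS (100 nM final) and run for 60 min at 37 °C. It was quenched with a cold suspension of 250 mM EDTA pH 8.0, 0.5% BSA and SPA beads, then the IC50 was determined.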

Data set [5] in a line: Bioavailability in mice. Type of data set: ADME, organism-based. The following applies: mouse, in vivo.
The test system of another data set is Mus musculus. As to the kind of experiment: AUC in mice at 10 mg/kg, po. Also noted: dose 10 mg/kg, route oral. The following applies: in vivo. Type of data set: ADME, organism-based, Plasma.
The nature of data set [6]: Cmax in mice at 10 mg/kg, po. Also noted: dose 10 mg/kg, route oral. The following applies: mouse, in vivo. The class given is ADME, organism-based.

Turning to `CCCCNC(=O)N1CCN(C2c3ccc(Cl)cc3CCc3cc(Br)cnc32)CC1C(=O)NCc1cccnc1` (configuration not stated), the IC50 (commonly the concentration that gives 50% inhibition) in data set [1] turned out to be 9.1 nM; in data set [2], 45 nM.

For `CCCCCC(=O)N1CCN(C2c3ccc(Cl)cc3CCc3cc(Br)cnc32)CC1C(=O)NCc1cccnc1` (configuration not stated), the IC50 in data set [1] was determined as 8 nM; in data set [2], 75 nM.

On to `CCCCC(=O)N1CCN(C2c3ccc(Cl)cc3CCc3cc(Br)cnc32)CC1C(=O)Nc1cccnc1` (configuration not stated), for which the half-maximal inhibitory concentration (IC50) amounted to 18 nM in data set [1] and 100 nM in data set [2].

With `CC(C)(C)OC(=O)N1CCN(C2c3ccc(Cl)cc3CCc3cc(Br)cnc32)CC1C(=O)NCc1cccnc1` (configuration not stated), the half-maximal inhibitory concentration (IC50) in data set [1] was 22 nM; in data set [2], above 200 nM.

Turning to `O=C(NCc1cccnc1)C1CN(C2c3ccc(Cl)cc3CCc3cc(Br)cnc32)CCN1C(=O)CCC1CCCCC1` (configuration not stated), the half-inhibitory concentration (IC50) in data set [1] came out at 20 nM; in data set [2], 38 nM.

For the compound `CC(C)NC(=O)N1CCN(C2c3ccc(Cl)cc3CCc3cc(Br)cnc32)CC1C(=O)NCc1cccnc1` (configuration not stated), the IC50 in data set [1] was determined as 47 nM; in data set [2] it was 140 nM.

Consider `COC(=O)CCCCC(=O)N1CCN(C2c3ccc(Cl)cc3CCc3cc(Br)cnc32)CC1C(=O)NCc1cccnc1` (configuration not stated), for which the concentration for half-maximal inhibition (IC50) in data set [1] was 7.9 nM; in data set [2], 62 nM.

On to `O=C(NCCc1c[nH]cn1)C1CN(C2c3ccc(Cl)cc3CCc3cc(Br)cnc32)CCN1C(=O)NC1CCCCC1` (configuration not stated), for which the 50% inhibitory concentration (IC50) was 7 nM in data set [1] and 18 nM in data set [2].

For `O=C(NCc1cccnc1)C1CN(C2c3ccc(Cl)cc3CCc3cc(Br)cnc32)CCN1C(=O)C1CCCCCC1` (configuration not stated), the IC50 in data set [1] was found to be 12 nM; in data set [2], 85 nM.

As for `CCCCC(=O)N1CCN(C2c3ccc(Cl)cc3CCc3cc(Br)cnc32)CC1C(=O)NCc1ccc[n+]([O-])c1` (configuration not stated), the concentration for half-maximal inhibition (IC50) in data set [2] was above 200 nM.

For `O=C(NCCCc1c[nH]cn1)C1CN(C2c3ccc(Cl)cc3CCc3cc(Br)cnc32)CCN1C(=O)NC1CCCCC1` (configuration not stated), the IC50 was determined as 13 nM in data set [1] and 9.7 nM in data set [2].

On to `CCCCC(=O)N1CCN(C2c3ccc(Cl)cc3CCc3cc(Br)cnc32)CC1C(=O)Nc1cnccn1` (configuration not stated), for which the IC50 in data set [1] is 190 nM; in data set [2], 570 nM.

In data set [2], `CCCCC(=O)N1CCN(C2c3ccc(Cl)cc3CCc3cc(Br)cnc32)CC1C(=O)NCCc1c[nH]cn1` (configuration not stated) registered a 50% inhibitory concentration (IC50) of 60 nM.

In the case of `CCCCC(=O)N1CCN(C2c3ccc(Cl)cc3CCc3cc(Br)cnc32)CC1C(=O)NCc1c[nH]cn1` (configuration not stated), the 50% inhibitory concentration (IC50) in data set [1] was found to be 45 nM; in data set [2], 210 nM.

For `CCCCC(=O)N1CCN(C2c3ccc(Cl)cc3CCc3cc(Br)cnc32)CC1C(=O)NCc1cccnc1` (configuration not stated), the IC50 amounted to 5.7 nM in data set [1] and 64 nM in data set [2].

As for `CCCCC(=O)N1CCN(C2c3ccc(Cl)cc3CCc3cc(Br)cnc32)CC1C(=O)Nc1cc(C)no1` (configuration not stated), the figures for the IC50 in data set [1] and in data set [2] were 560 nM and above 4500 nM, respectively.

For the compound `O=C(NCc1cccnc1)C1CN(C2c3ccc(Cl)cc3CCc3cc(Br)cnc32)CCN1C(=O)NC1CC1` (configuration not stated), the IC50 in data set [1] came out at 51 nM; in data set [2], 260 nM.

Take `COCCC(=O)N1CCN(C2c3ccc(Cl)cc3CCc3cc(Br)cnc32)CC1C(=O)NCc1cccnc1` (configuration not stated): the half-maximal inhibitory concentration (IC50) in data set [1] was 20 nM; in data set [2] it was 100 nM.

Turning to `CC(C)(C)NC(=O)N1CCN(C2c3ccc(Cl)cc3CCc3cc(Br)cnc32)CC1C(=O)NCc1cccnc1` (configuration not stated), the results for the 50% inhibitory concentration (IC50) in data set [1] and in data set [2] were 15 nM and 54 nM, respectively.

On to `O=C(NCc1cccnc1)C1CN(C2c3ccc(Cl)cc3CCc3cc(Br)cnc32)CCN1C(=O)C1CCCC1` (configuration not stated), for which the IC50 in data set [1] worked out at 17 nM; in data set [2], 65 nM.

For the compound `Cc1ccc(CNC(=O)C2CN(C3c4ccc(Cl)cc4CCc4cc(Br)cnc43)CCN2C(=O)NC2CCCCC2)cn1` (configuration not stated), the 50% inhibitory concentration (IC50) was 61 nM in data set [1] and 550 nM in data set [2].

Regarding `CC(C)CC(=O)N1CCN(C2c3ccc(Cl)cc3CCc3cc(Br)cnc32)CC1C(=O)NCc1cccnc1` (configuration not stated), the IC50 was found to be 7.3 nM in data set [1] and 50 nM in data set [2].

As for `CCCNC(=O)N1CCN(C2c3ccc(Cl)cc3CCc3cc(Br)cnc32)CC1C(=O)NCc1cccnc1` (configuration not stated), the concentration for half-maximal inhibition (IC50) in data set [1] was 19 nM; in data set [2], 59 nM.

For `CC(C)CNC(=O)N1CCN(C2c3ccc(Cl)cc3CCc3cc(Br)cnc32)CC1C(=O)NCc1cccnc1` (configuration not stated), the IC50 was found to be 8 nM in data set [1] and 52 nM in data set [2].

Regarding `O=C(Nc1nncs1)C1CN(C2c3ccc(Cl)cc3CCc3cc(Br)cnc32)CCN1C(=O)NC1CCCCC1` (configuration not stated), the IC50 in data set [1] was 490 nM; in data set [2] it was above 10000 nM.

For `Cn1cncc1CCNC(=O)C1CN(C2c3ccc(Cl)cc3CCc3cc(Br)cnc32)CCN1C(=O)NC1CCCCC1` (configuration not stated), the results for the concentration for half-maximal inhibition (IC50) in data set [1] and in data set [2] were 7.3 nM and 13 nM, respectively.

Consider `Cn1cnc(CCNC(=O)C2CN(C3c4ccc(Cl)cc4CCc4cc(Br)cnc43)CCN2C(=O)NC2CCCCC2)c1` (configuration not stated), for which the 50% inhibitory concentration (IC50) in data set [1] was 26 nM; in data set [2] it was 91 nM.

For `O=C(NCCCN1CCCC1=O)C1CN(C2c3ccc(Cl)cc3CCc3cc(Br)cnc32)CCN1C(=O)NC1CCCCC1` (configuration not stated), the IC50 in data set [1] worked out at 14 nM; in data set [2] it was 20 nM.

Consider `O=C(NCc1cccnc1)C1CN(C2c3ccc(Cl)cc3CCc3cc(Br)cnc32)CCN1C(=O)NC1CCCCC1` (configuration not stated), for which the IC50 stood at 5.5 nM in data set [1] and 8.6 nM in data set [2].

Turning to `O=C(NCc1cccnc1)C1CN(C2c3ccc(Cl)cc3CCc3cc(Br)cnc32)CCN1C(=O)NC1CCCCCC1` (configuration not stated), the IC50 was found to be 9.1 nM in data set [1] and 52 nM in data set [2].

As for `O=C(NCc1cccnc1)C1CN(C2c3ccc(Cl)cc3CCc3cc(Br)cnc32)CCN1C(=O)NCC1CCCCC1` (configuration not stated), the results for the IC50 in data set [1] and in data set [2] were 10 nM and 53 nM, respectively.

As for `O=C(O)CCCC(=O)N1CCN(C2c3ccc(Cl)cc3CCc3cc(Br)cnc32)CC1C(=O)NCc1cccnc1` (configuration not stated), the 50% inhibitory concentration (IC50) in data set [1] is 7 nM; in data set [2], above 200 nM.

On to `CC(=O)CCCC(=O)N1CCN(C2c3ccc(Cl)cc3CCc3cc(Br)cnc32)CC1C(=O)NCc1cccnc1` (configuration not stated), for which the IC50 in data set [1] amounted to 8.4 nM; in data set [2], 54 nM.

On to `CN(C)C(=O)CCC(=O)N1CCN(C2c3ccc(Cl)cc3CCc3cc(Br)cnc32)CC1C(=O)NCc1cccnc1` (configuration not stated), for which the values for the IC50 in data set [1] and in data set [2] were 13 nM and 11 nM, respectively.

`CCOCC(=O)N1CCN(C2c3ccc(Cl)cc3CCc3cc(Br)cnc32)CC1C(=O)NCc1cccnc1` (configuration not stated): the values for the half-maximal inhibitory concentration (IC50) in data set [1] and in data set [2] were 21 nM and 160 nM, respectively.

In data set [1], `Cc1noc(C)c1CNC(=O)C1CN(C2c3ccc(Cl)cc3CCc3cc(Br)cnc32)CCN1C(=O)NC1CCCCC1` (configuration not stated) yielded a half-inhibitory concentration (IC50) of 760 nM.

For `CCCCC(=O)N1CCN(C2c3ccc(Cl)cc3CCc3cc(Br)cnc32)CC1C(=O)NCc1ncc[nH]1` (configuration not stated), the 50% inhibitory concentration (IC50) in data set [1] is 80 nM; in data set [2], above 200 nM.

In the case of `O=C(NCc1cccnc1)C1CN(C2c3ccc(Cl)cc3CCc3cc(Br)cnc32)CCN1C(=O)NC1CCCC1` (configuration not stated), the half-inhibitory concentration (IC50) in data set [1] came out at 14 nM; in data set [2], 28 nM.

With `CC(=O)CCCCC(=O)N1CCN(C2c3ccc(Cl)cc3CCc3cc(Br)cnc32)CC1C(=O)NCc1cccnc1` (configuration not stated), the IC50 worked out at 8 nM in data set [1] and 49 nM in data set [2].

In the case of `CC(C)(C)CC(=O)N1CCN(C2c3ccc(Cl)cc3CCc3cc(Br)cnc32)CC1C(=O)NCc1cccnc1` (configuration not stated), the IC50 in data set [1] is 12 nM; in data set [2] it was 120 nM.

Turning to `CC(=O)CCC(=O)N1CCN(C2c3ccc(Cl)cc3CCc3cc(Br)cnc32)CC1C(=O)NCc1cccnc1` (configuration not stated), the IC50 in data set [1] is 11 nM; in data set [2], 47 nM.

As to `O=C(NCCCn1ccnc1)C1CN(C2c3ccc(Cl)cc3CCc3cc(Br)cnc32)CCN1C(=O)NC1CCCCC1` (stereo in doubt; 41), the 50% inhibitory concentration (IC50) in data set [1] turned out to be 4.5 nM; in data set [2] it was 4.2 nM.

Take `O=C(NCCCn1ccnc1)C1CN(C2c3ccc(Cl)cc3CCc3cc(Br)cnc32)CCN1C(=O)NC1CCCCC1` (stereo in doubt; 41a): in the data set on Liver microsomes, the Stability is above 95%. Further, the IC50 in data set [3] was determined as 22000 nM; in data set [1] it was 2 nM; in data set [4] it was 0.1 nM; in data set [2], 1.2 nM.

Turning to `O=C(NCCCn1ccnc1)C1CN(C2c3ccc(Cl)cc3CCc3cc(Br)cnc32)CCN1C(=O)NC1CCCCC1` (stereo in doubt; 41b), the bioavailability (commonly the share of a dose that reaches the circulation, judged against a reference dose that is usually intravenous) in data set [5] was 10.6%. For the same compound, the IC50 was above 10000 nM in data set [3], 1.5 nM in data set [1] and 0.56 nM in data set [2]. Also, in the data set with Mus musculus, the AUC (commonly the area under the concentration-time curve, a measure of exposure) came to 1660 ng·h/mL. Also, in data set [6], the Cmax (commonly the maximum level reached in the sampled fluid or tissue) was 2550 nM.
